Experimental data as given in ChEMBL document CHEMBL5653613 (Mol Cancer Ther, 2013).
Activity calls are given as the source filed them. The rule behind the calls is not given here.

Experiments:
[1] = system: T47D; assay: Induction of apoptosis in human T47D cells assessed as rate of apoptotic cell death at 5 umol/L by annexin V/PI staining based flow cytometry relative to control; type: functional; conditions: dose 5 µmol/L; at 5 µM
[2] = system: T47D; assay: Disruption of microtubule dynamics in human T47D cells assessed as formation of multipolar spindles at 5 umol/L incubated upto 72 hrs by immunofluorescence staining based analysis; type: functional, cell-based; conditions: dose 5.0 µmol/L
Method in brief: (§1)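 T-47D cells (1 × 10^6/dish) in RPMI-1640 with 5% FBS were treated with or without 5 µmol/L for 24, 48 and 72 h. Cells were fixed in cold acetone and stained with mouse anti-α-tubulin or anti-γ-tubulin, then an FITC anti-mouse IgG secondary, plus DAPI. Fluorescence microscopy, 200× magnification.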

[3] = system: T47D; assay: Induction of apoptosis in human T47D cells assessed as early cells at 5 umol/L incubated for 3 days by Annexin V/PI staining based flow cytometry (reference value: 0.8 %); type: functional; conditions: dose 5 µmol/L; time 3 day; at 5 µM
[4] = system: T47D; assay: Induction of apoptosis in human T47D cells assessed as necrotic cells at 5 umol/L incubated for 3 days by Annexin V/PI staining based flow cytometry (reference value: 0.6 %); type: functional; conditions: dose 5 µmol/L; time 3 day; at 5 µM
[5] = system: T47D; assay: Inhibition of cell growth of human T47D cells at 5 uM; type: functional, cell-based; conditions: time <= 48.0 hrs, TDE = time-dependent effect
[6] = system: ZR-75-1; assay: Induction of polyploidy in human ZR-75-1 cells at 5 umol/L incubated for 72 hrs by microscopic analysis relative to control; type: functional; conditions: dose 5 µmol/L, at 5 µM
Method in brief: (§2)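 Cells stained with Hema-3 and photographed under a light microscope with CCD camera. Polyploid cells scored as percent of the population.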

[7] = system: T47D; assay: Induction of polyploidy in human T47D cells at 10 umol/L incubated for 72 hrs by microscopic analysis relative to control; type: functional; conditions: dose 10 µmol/L, at 10 µM; method in brief: as §2
[8] = system: ZR-75-1; assay: Induction of polyploidy in human ZR-75-1 cells at 10 umol/L incubated for 72 hrs by microscopic analysis relative to control; type: functional; conditions: dose 10 µmol/L, at 10 µM; method in brief: as §2
[9] = system: MCF7; assay: Induction of polyploidy in human MCF7 cells at 5 uM incubated for 72 hrs by microscopic analysis; type: functional, cell-based; method in brief: as §2
[10] = system: T47D; assay: Induction of polyploidy in human T47D cells with RON-/- at 5 umol/L incubated for 72 hrs by microscopic analysis; type: functional, cell-based; conditions: dose 5.0 µmol/L
Method in brief: (§3)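 Cells (2 106 per 60-mm dish) transiently transfected for 48 hours with 1 nmol/L scrambled or RON-specific siRNA, with knockdown confirmed by anti-RON Western blot. […] Polyploidy monitored and photographed by microscopy, with untransfected and scrambled-siRNA cells as comparators.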

[11] = system: T47D; assay: Induction of polyploidy in human T47D cells with RON-/- at 5 umol/L incubated for 72 hrs by microscopic analysis (reference value: 83.5 %); type: functional; conditions: dose 5 µmol/L, at 5 µM; method in brief: as §3
[12] = system: ZR-75-1; assay: Induction of polyploidy in human ZR-75-1 cells with RON-/- by microscopic analysis; type: functional, cell-based; method in brief: as §3
[13] = system: T47D; assay: Induction of polyploidy in human T47D cells with RON-/- at 5 umol/L incubated for 72 hrs followed by media replacement without compound measured upto 10 days by microscopic analysis; type: functional, cell-based; conditions: dose 5.0 µmol/L
[14] = system: ZR-75-1; assay: Inhibition of cell proliferation of human ZR-75-1 cells with RON-/- at 5 umol/L incubated for 72 hrs followed by media replacement without compound measured upto 10 days by microscopic analysis; type: functional, cell-based; conditions: dose 5.0 µmol/L
[15] = system: MCF7; assay: Induction of polyploidy in human MCF7 cells assessed as cells with 2N chromosome contents at 5 uM incubated for 24 hrs by PI staining based flow cytometry (reference value: 52); type: functional
[16] = system: MCF7; assay: Induction of polyploidy in human MCF7 cells assessed as cells with 4N chromosome contents at 5 uM incubated for 24 hrs by PI staining based flow cytometry (reference value: 36); type: functional
[17] = system: MCF7; assay: Induction of polyploidy in human MCF7 cells assessed as cells with 16N chromosome contents at 5 uM incubated for 24 hrs by PI staining based flow cytometry (reference value: 0); type: functional
[18] = system: MCF7; assay: Induction of polyploidy in human MCF7 cells assessed as cells with 8N chromosome contents at 5 uM incubated for 72 hrs by PI staining based flow cytometry (reference value: 0); type: functional
[19] = system: MCF7; assay: Induction of polyploidy in human MCF7 cells assessed as cells with 16N chromosome contents at 5 uM incubated for 72 hrs by PI staining based flow cytometry (reference value: 0); type: functional
[20] = system: T47D; assay: Induction of polyploidy in human T47D cells assessed as cells with 4N chromosome contents at 5 uM incubated for 48 hrs by PI staining based flow cytometry (reference value: 35); type: functional
[21] = system: T47D; assay: Induction of polyploidy in human T47D cells assessed as cells with 2N chromosome contents at 5 uM incubated for 72 hrs by PI staining based flow cytometry (reference value: 48); type: functional
[22] = system: T47D; assay: Induction of polyploidy in human T47D cells assessed as cells with 4N chromosome contents at 5 uM incubated for 72 hrs by PI staining based flow cytometry (reference value: 35); type: functional
[23] = system: T47D; assay: Disruption of microtubule dynamics in human T47D cells assessed as lack of metaphase equatorial alignment at 5 umol/L incubated for 24 hrs by immunofluorescence staining based analysis; type: functional, cell-based; conditions: dose 5.0 µmol/L; method in brief: as §1
[24] = system: T47D; assay: Downregulation of histone H3 expression in human T47D cells at 5 umol/L incubated upto 72 hrs by Western blot analysis; type: functional, cell-based; conditions: dose 5.0 µmol/L
Method in brief: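 Cells were treated with 5 µmol/L for 0, 24, 48 and 72 h. Lysates were immunoblotted for AURK-B, phospho-Ser10 histone H3 and total histone H3, with β-actin reprobe as the loading control. Detection by enhanced chemiluminescence.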

[25] = Effect on bleomycin resistance in human T47D cells with compound-induced polyploidy assessed as change in bleomycin-induced cytotoxicity by measuring increase in bleomycin IC50 at 5 umol/L preincubated for 72 hrs followed by compound washout and subsequent bleomycin treatment for 72 hrs by MTS assay; type: functional, cell-based
[26] = Effect on paclitaxel resistance in human T47D cells with compound-induced polyploidy assessed as change in paclitaxel-induced cytotoxicity by measuring increase in paclitaxel IC50 at 5 umol/L preincubated for 72 hrs followed by compound washout and subsequent paclitaxel treatment for 72 hrs by MTS assay; type: functional, cell-based
[27] = Effect on doxorubicin resistance in human ZR-75-1 cells with compound-induced polyploidy assessed as change in doxorubicin-induced cytotoxicity by measuring increase in DOX IC50 at 5 umol/L preincubated for 72 hrs followed by compound washout and subsequent doxorubicin treatment for 72 hrs by MTS assay; type: functional, cell-based
[28] = Effect on methotrexate resistance in human ZR-75-1 cells with compound-induced polyploidy assessed as change in methotrexate-induced cytotoxicity by measuring increase in methotrexate IC50 at 5 umol/L preincubated for 72 hrs followed by compound washout and subsequent methotrexate treatment for 72 hrs by MTS assay; type: functional, cell-based
Method in brief: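 Cells were first given the inducing compound for 72 h in 100-mm dishes. Polyploid cells were collected, washed and replated at 5,000 cells/well, with untreated cells at the same density as control. Methotrexate was added over a concentration range for 72 h, in triplicate. Viability was read by MTS assay and the IC50 calculated; 1 of 3 experiments shown.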

[29] = Effect on paclitaxel resistance in human ZR-75-1 cells with compound-induced polyploidy assessed as change in paclitaxel-induced cytotoxicity by measuring increase in paclitaxel IC50 at 5 umol/L preincubated for 72 hrs followed by compound washout and subsequent paclitaxel treatment for 72 hrs by MTS assay; type: functional, cell-based

For `CCOc1ccn(-c2ccc(F)cc2)c(=O)c1C(=O)Nc1ccc(Oc2ccnc(N)c2Cl)c(F)c1` [BMS-777607], the Activity [1] was 10.3%, the Activity [2] was “Active” and the Activity [3] was 2.2%. For the same molecule, the Activity [4] was 2.4%, the inhibition [5] was “Tde” and the Activity [6] was 82%. The Activity [7] was 86%, the Activity [8] was 88% and the Activity [9] was “Active”. The Activity [10] was “Active”, the Activity [11] was 79.4% and the Activity [12] was “Active”. The Activity [13] was “Active”, the inhibition [14] was “inactive” and the Activity [15] was 15.5. The Activity [16] was 45.5, the Activity [17] was 0 and the Activity [18] was 29. It also gave an Activity [19] of 0, an Activity [20] of 22 and an Activity [21] of 7.5. For the same molecule, the Activity [22] was 20, the Activity [23] was “Active” and the Activity [24] was “inactive”. The IC50 [25] was 2.72 µM, the IC50 [26] was 0.0316 µM and the IC50 [27] was 1.18 µM. For the same molecule, the IC50 [28] was 0.43 µM and the IC50 [29] was 0.0208 µM.
